OPRM1-OPRD1 inv: inverse agonists of human mu-delta opioid receptor heterodimerization. P35372+P41143. cell-based MOR-DOR heterodimer luminescence, inverse agonism. inhibition, % at 9.3 µM. 340,000 compounds, 0.21% hits. AID 504357; in the data active = inhibition above about 22%, passing the limit was not always enough;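 note: 0% = cells with DMSO and 100% = wells without cells with DMSO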
Target sequence (P35372 whole entry, looked up): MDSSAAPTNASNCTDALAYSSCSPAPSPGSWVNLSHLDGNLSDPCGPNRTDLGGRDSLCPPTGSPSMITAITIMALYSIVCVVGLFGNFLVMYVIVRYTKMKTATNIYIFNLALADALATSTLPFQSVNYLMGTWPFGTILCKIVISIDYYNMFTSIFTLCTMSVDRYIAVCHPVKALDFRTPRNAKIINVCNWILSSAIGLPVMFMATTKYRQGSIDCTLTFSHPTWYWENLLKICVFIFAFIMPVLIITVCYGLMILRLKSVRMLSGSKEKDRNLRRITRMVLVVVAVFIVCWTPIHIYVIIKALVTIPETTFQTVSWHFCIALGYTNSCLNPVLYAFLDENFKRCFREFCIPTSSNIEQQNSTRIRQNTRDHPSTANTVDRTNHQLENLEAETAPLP
Target sequence (P41143 whole entry, looked up): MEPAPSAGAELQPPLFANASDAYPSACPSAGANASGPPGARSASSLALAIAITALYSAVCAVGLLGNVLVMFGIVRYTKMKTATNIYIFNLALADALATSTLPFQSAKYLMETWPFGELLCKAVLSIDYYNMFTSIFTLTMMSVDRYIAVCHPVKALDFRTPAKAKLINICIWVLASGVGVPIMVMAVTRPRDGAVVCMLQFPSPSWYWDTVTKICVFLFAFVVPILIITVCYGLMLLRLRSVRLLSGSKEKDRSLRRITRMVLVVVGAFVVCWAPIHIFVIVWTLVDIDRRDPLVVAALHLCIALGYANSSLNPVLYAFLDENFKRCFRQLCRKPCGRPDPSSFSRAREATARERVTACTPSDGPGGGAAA
HTR5A inv ag: HTR5A inverse agonism, opioid heterodimer counter-screen; AID 504634; P47898; 340,000 compounds, 0.083% hits; inhibition, % at 9.3 µM; HTR5A cell line, luminescence; in the data active = inhibition mostly above about 23%, no sharp cut-off; inactive = mostly below about 18%;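 note: 0% = cells with DMSO and 100% = no-cell wells with DMSO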
MOR-DOR ag: agonists of human mu-delta opioid receptor heterodimerization | P35372+P41143 | cells, OPRM1-OPRD1 heterodimerization, luminescence | activation, % at 9.3 µM | 340,000 compounds, 0.3% hits | AID 504326; in the data active = activation above about 18%;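 note: 0% = vehicle-treated cells and 100% = reference agonist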
HTR5A ag: activates human HTR5A in OPRM1-OPRD1 agonist counter-screen | 340,000 compounds, 0.61% hits | HTR5A agonist assay, luminescence, cell-based | activation, % at 9.3 µM | P47898; in the data active = activation mostly above about 9.5%, no sharp cut-off; inactive = mostly below about 7.6%;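 note: 0% = cells with vehicle only and 100% = reference agonist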
Hep lipid drop: hepatic lipid droplet formation modulation; AML12 mouse hepatocytes, oleate lipid droplets, BODIPY imaging; inhibition, % at 6.5 µM; 240,000 compounds, 0.4% hits; AID 1656;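 active = lipid droplet intensity inhibited by at least 50%, with more than 500 cells counted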
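Test system: AML12 mouse liver cells; schedule: overnight exposure; technique: high-content imaging of BODIPY-stained droplets and DAPI nuclei; read-out: % inhibition of corrected integrated BODIPY droplet signal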
OPRM1-D1 inv cf: OPRM1-OPRD1 heterodimer inverse agonism, confirmation; inhibition, % at 9.3 µM; shares compounds with OPRM1-OPRD1 inv; 580 compounds, 20% hits; AID 504900; cells expressing OPRM1/OPRD1 heterodimer, luminescence; in the data active = inhibition above about 32%;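 note: 0% = cells with DMSO and 100% = wells lacking cells with DMSO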
HTR5A inv ctr2: counter-screen for OPRM1-OPRD1 inverse agonists: human HTR5A inverse agonism | shares compounds with OPRM1-OPRD1 inv | HTR5A-expressing cells, luminescence | inhibition, % at 9.3 µM | 580 tested, under 10 active | AID 504914; call rule not given here;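 note: 0% = cells with DMSO and 100% = no-cell wells with DMSO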
* = called active by the depositor; i = inactive; . = no result shown. Most compounds without a hit are left out; they make up all but 1.4% or so of the library.

SMILES | OPRM1-OPRD1 inv | HTR5A inv ag | MOR-DOR ag | HTR5A ag | Hep lipid drop | OPRM1-D1 inv cf | HTR5A inv ctr2
COC(=O)Nc1nc(C)c(C(=O)N(C)C)s1 | 11 | -12 | -2 | 3 | . | . | .
Cc1ccc(NNC(=O)c2c(C)noc2C)cc1Cl | 41* | 3 | -8 | 0 | -5 | 23 | -1
CN1C(=O)C(O)(CC(=O)c2ccccn2)c2cc(Br)ccc21 (stereo not given) | 74* | 17 | -13 | 3 | 2 | i | -11
COc1ccc(NC(=S)NCCc2c[nH]c3ccccc23)c(OC)c1 | -2 | -17 | 0 | 6 | -5 | . | .
CC1CCCN(c2ccc(/C=C(\C#N)c3nn(-c4ccccc4)c(N)c3C#N)cc2[N+](=O)[O-])C1 (stereo not given) | 29* | -1 | -5 | -2 | . | -256 | -29
CSc1ccc(C(=O)Nc2cc(S(=O)(=O)N3CCOCC3)ccc2N2CCOCC2)cc1[N+](=O)[O-] | 8 | 6 | -2 | -5 | . | . | .
Cc1cc(C(=O)NNc2ccc(C)c(C)c2)no1 | 58* | 9 | -12 | -3 | -13 | -36 | -27
O=C(N/N=C/c1ccc(F)cc1)c1ccc(OCc2ccccc2)cc1 | 6 | -19 | -1 | -3 | 40 | . | .
CC(=O)OCC1(C)CN(c2ccccc2)NC1=O (stereo not given) | 42* | 3 | -9 | -1 | 6 | 25 | 1
Cc1ccc2c(c1)C(=O)C(=O)N2Cc1ccc(F)cc1 | 39* | 5 | -7 | -2 | . | -28 | -10
CSCC(C)N1CCC(CO)(CCc2ccccc2)CC1 (stereo not given) | -4 | 0 | 1 | 0 | -17 | . | .
O=C(NNc1ccc(Cl)cc1)c1sccc1Cl | 47* | 10 | -9 | -5 | -5 | 1 | 13
CN(C)C(CNS(=O)(=O)c1ccc2ccccc2c1)c1ccccc1 (stereo not given) | -20 | 10 | 5 | -3 | -3 | . | .
CCCc1nc(SCC(=O)c2ccc(F)cc2)c2ccccc2n1 | 4 | -1 | -1 | 0 | -99 | . | .
CC1(C)CC(CC(=O)NC(=S)Nc2ccc([N+](=O)[O-])cc2)C(=O)O1 (stereo not given) | 35* | 2 | -6 | -6 | . | -259 | -4
O=C(OCCNc1ccc(C(F)(F)F)cc1[N+](=O)[O-])c1cc2ccccc2oc1=O | 3 | 10 | -1 | -3 | 3 | . | .
S=C(Nc1ccccc1)Nc1nccs1 | 33* | -8 | -7 | 2 | 0 | 5 | 2
CC(=O)NC1C(=O)Nc2c1cccc2C(F)(F)F (stereo not given) | 30* | -5 | -7 | 3 | 18 | 14 | -18
O=C(Cn1nc(-c2cccc(Cl)c2)ccc1=O)Nc1cccnc1 | -1 | -8 | 0 | -4 | . | . | .
CN(C)c1nc(=NCc2cccs2)ss1 | 59* | 2 | -12 | -1 | . | 30 | 20
Cc1cccc2nc3c(nc12)-c1ccccc1C3=O | 40* | -14 | -8 | 0 | 0 | 23 | 3
CCCOc1ccc(NC(=O)c2c(-c3ccccc3)noc2C)cc1 | -15 | -17 | 3 | 6 | . | . | .
O=C(COC(=O)c1ccc(CO)cc1)c1ccc(S(=O)(=O)N2CCCCC2)cc1 | 38* | 22 | -10 | -9 | . | -352 | -1
CCS(=O)(=O)Nc1cccc(C(=O)CC2(O)C(=O)Nc3ccccc32)c1 (stereo not given) | 31 | 14 | -5 | 6 | . | . | .
O=C1Nc2ccccc2C1=Nc1ccc2[nH]c3ccccc3c2c1 | 49* | 17 | -9 | -4 | . | i | -66
SMILES | OPRM1-OPRD1 inv | HTR5A inv ag | MOR-DOR ag | HTR5A ag | Hep lipid drop | OPRM1-D1 inv cf | HTR5A inv ctr2
ON1C(c2ccccc2C(F)(F)F)N(O)[C@H]2CCCC[C@H]21 (stereo not given in full) | 41* | 0 | -7 | 0 | . | 13 | -6
COc1ccc2c(c1)C(=O)C(=O)N2CCS(=O)(=O)c1ccccc1 | 70* | 26 | -13 | -5 | -15 | 23 | 0
CN(CCc1ccccc1)C(=O)c1ccc(NC(=O)Cc2ccc(NC(=O)C3CCN(C(=O)CCc4ccccc4)CC3)cc2)cc1 | 10 | -10 | -2 | 3 | . | . | .
COc1cccc(CN(C(=O)COc2ccc(C)cc2)C2CCS(=O)(=O)C2)c1 (stereo not given) | 9 | 6 | -2 | 3 | -28 | . | .
NS(=O)(=O)c1ccc(CCNC(=O)C(c2ccccc2)c2ccccc2)cc1 | 15 | -17 | -3 | 6 | 1 | . | .
CC(C)S(=O)(=O)c1cnc(-c2ccccn2)nc1N | 9 | -16 | -2 | 4 | 8 | . | .
COc1ccc2c(c1)C(=O)C(=O)N2CC1COc2ccccc2O1 (stereo not given) | 38* | 18 | -8 | -5 | -9 | 22 | -2
Cc1ccc(C(=O)NNc2ncnc3c2cnn3C)cc1 | 21 | -20 | -4 | 4 | -23 | . | .
CN(CC(=O)Nc1ccc(F)cc1)C(=O)COC(=O)CCN1C(=O)C2CC=CCC2C1=O (stereo not given) | 18 | -24 | -3 | 2 | 18 | . | .
COc1ccc(C=O)cc1OC(=O)N1CCOCC1 | 15 | 2 | -3 | 0 | 4 | . | .
COc1cc(C(=O)Nc2ccc(C)c(S(=O)(=O)N(C)C)c2)ccc1OCC(=O)N1CCOCC1 | -2 | -1 | 0 | 0 | . | . | .
CCN=C1S/C(=C\c2ccc(N3CCOCC3)cc2C)C(=O)N1CC | 9 | 0 | -2 | 0 | -5 | . | .
Cc1ccc(C)c(S(=O)(=O)N/N=C/c2ccc(N(C)C)cc2)c1 | 0 | -9 | 0 | 3 | 0 | . | .
COc1ccc2cc(C=NS(=O)(=O)c3ccc(C)cc3)n(C)c2c1 | 6 | -28 | -1 | 10 | . | . | .
CCOC(=O)C1Oc2ccccc2C(C(=O)OC)=C1C(=O)OC (stereo not given) | 40* | -8 | -8 | 2 | . | i | -4
CCCc1ccc(C(=O)NNc2ccc(F)cc2)cc1 | 44* | 10 | -9 | 2 | -2 | 29 | 6
CCCCOC(=O)Cn1c(=O)n(CC(=O)OCCCC)c2ccccc21 | -11 | -5 | 3 | 2 | -3 | . | .
Cc1ccc(NNC(=O)c2ccno2)cc1C | 61* | -3 | -12 | 6 | . | -189 | -27
Cc1ccc(N=C2C(=O)Nc3ccccc32)cc1C | 43* | 22 | -8 | -2 | 2 | i | -26
COC(C[C@@H](O)[C@H](C)[C@@H](O)COCc1ccccc1)OC | 8 | -4 | -1 | 2 | -7 | . | .
CCn1c(C)cc(C(=O)CN2C(=O)c3ccccc3S2(=O)=O)c1C | 12 | 4 | -3 | 0 | . | . | .
O=C1c2ccccc2-c2c1nc1c([n+]2[O-])CCCC1 | 93* | 18 | -16 | -10 | . | 22 | 1
CC(=O)Oc1ccc(OC(C)=O)c2c1CC(C)=C(C)C2 | 39* | 6 | -9 | -2 | -4 | 60* | 13
COc1ccccc1-c1ccc(SCc2ccc(C)cc2)nn1 | -2 | 3 | 0 | -1 | 4 | . | .
CCC(C(=O)Nc1ccc(C(=O)Nc2ccccc2C(=O)O)cc1)c1ccccc1 (stereo not given) | 15 | -1 | -3 | 2 | 14 | . | .
COCCN1C(=O)C(=O)/C(=C(/O)c2ccc(S(=O)(=O)N3CCCCC3)cc2)C1c1ccc(O)c(OC)c1 (stereo not given) | 14 | -7 | -3 | 1 | -4 | . | .

Compound activity from PubChem BioAssay.
